Measured values reported in ChEMBL document CHEMBL1139056, “3D-QSAR design of novel antiepileptic sulfamides” (2007).
Active and inactive are the calls of the source. No cut-off for these calls is given here.

Key:
Mus musculus [1] = experiment: Anticonvulsant activity in ip dosed Albino mouse by MES test; type: functional
Procedure, shortened: (§1)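 Albino mice of matched age and weight, 12-h light/dark cycle, free food and water. Compound given ip in 30% PEG 400 and 10% water, 0.01 ml/g body weight. MES test by NIH antiepileptic drug development program standard procedures. ED50 from groups of six mice at several doses at time of peak effect; Litchfield–Wilcoxon with 95% confidence intervals.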

Mus musculus [2] = experiment: Anticonvulsant activity in ip dosed Albino mouse by PTZ test; type: functional, organism-based
Procedure, shortened: (§2)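 Mice of matched age and weight, 12-h light/dark cycle, food and water ad libitum. Dosing ip in 30% PEG 400 and 10% water at 0.01 ml/g body weight. PIC and PTZ seizure tests run by NIH antiepileptic drug development program standard procedures.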

Mus musculus [3] = experiment: Anticonvulsant activity in ip dosed Albino mouse by PIC test; type: functional, organism-based; procedure, shortened: as §2
Mus musculus [4] = experiment: Anticonvulsant activity in ip dosed Albino mouse assessed as time of peak effect by MES test; type: functional; procedure, shortened: as §1

For `O=S(=O)(NC1CC1)NC1CC1`, the Activity (Mus musculus [1]) was “inactive”, the Activity (Mus musculus [2]) was “inactive” and the Activity (Mus musculus [3]) was “inactive”.
With `O=S(=O)(NC1CCCCC1)NC1CCCCC1` the ED50 (Mus musculus [1]) was 151 µmol/kg, the Activity (Mus musculus [2]) was “inactive” and the Activity (Mus musculus [4]) was 0.5 h.
For `O=S(=O)(N1CCOCC1)N1CCOCC1`, the Activity (Mus musculus [1]) was “inactive”, the Activity (Mus musculus [2]) was “inactive” and the Activity (Mus musculus [3]) was “inactive”.
`CCCCNS(=O)(=O)NCCCC` [BUTYL(BUTYLSULFAMOYL)AMINE] was tested, and the ED50 (Mus musculus [1]) was 295 µmol/kg, the Activity (Mus musculus [2]) was “inactive” and the Activity (Mus musculus [4]) was 2 h. For the same compound, the Activity (Mus musculus [3]) was “inactive”.
`O=S(=O)(NCc1ccccc1)NCc1ccccc1` [BENZYL(BENZYLSULFAMOYL)AMINE] was tested, and the ED50 (Mus musculus [1]) was 238 µmol/kg, the Activity (Mus musculus [2]) was “inactive” and the Activity (Mus musculus [4]) was 2 h. The Activity (Mus musculus [3]) was “inactive”.
